Experimental data as given in ChEMBL document CHEMBL4400546, “A Cinchona Alkaloid Antibiotic That Appears To Target ATP Synthase in Streptococcus pneumoniae” (J Med Chem, 2019).
In brackets after ≈: the same amount, converted by molar mass.

Legend:
[1] = tested on: Streptococcus pneumoniae D39; assay: Inhibition of wild-type Streptococcus pneumoniae D39 ATP synthase atpE assessed as intracellular pH at 10 uM measured at 5 mins intervals by pH-sensitive GFP-based fluorescence assay (reference value: 7.34 +/- 0.04); format: cell-based
In short: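 S. pneumoniae D39 WT and isogenic atpE G142C or G145A mutants carry a plasmid-borne ratiometric pH-sensitive GFP biosensor. Cells are in PBS pH 7.2 with 10 mM glucose and are treated with compound, DMSO (0.5% v/v) or CCCP (10 µM). Intracellular pH is read immediately and at 5-min intervals. Two independent experiments, each in triplicate.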

Enterococcus faecium = assay: Antibacterial activity against Enterococcus faecium; format: functional
Streptococcus pyogenes = assay: Antibacterial activity against Streptococcus pyogenes; format: functional
Enterococcus faecalis = assay: Antibacterial activity against Enterococcus faecalis; format: functional
Streptococcus pneumoniae [2] = assay: Antibacterial activity against Streptococcus pneumoniae; format: functional
In short: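 MIC read per CLSI guidelines as the lowest concentration giving complete inhibition of visible growth. The main screen used strain D39. A further panel covered drug-sensitive, multidrug-resistant and optochin-resistant strains, including R6 carrying atpE point mutations G142C or G145A made by a PCR-based approach.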

Staphylococcus aureus = assay: Antibacterial activity against Staphylococcus aureus; format: functional
[3] = tested on: Staphylococcus epidermidis; assay: Antibacterial activity against Staphylococcus epidermidis; format: functional
[4] = AUCt in ICR mouse at 2.5 mg/kg, iv by LC-MS/MS analysis; format: ADME, organism-based; details: in vivo
In short: (§1)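 Single-dose PK in male ICR mice, bolus p.o. 25 mg/kg or i.v. 2.5 mg/kg. Plasma concentration followed over time, n = 3. Parameters derived by noncompartmental analysis of the concentration–time curves. Oral bioavailability calculated from AUC.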

[5] = Clearance in ICR mouse at 2.5 mg/kg, iv by LC-MS/MS analysis; format: ADME, organism-based; details: in vivo; in short: as §1
[6] = Drug metabolism in ICR mouse liver microsomes assessed as ) 6-(cyclobutoxy)-4-[(R)-hydroxy-[(1S,2S,4S,5Z)-5-(2-hydroxyethylidene)quinuclidin-2-yl]methyl]-1H-quinolin-2-one metabolite formation at 10 uM preincubated with NADPH for 10 mins by LC-MS/MS analysis; format: ADME, Microsome
[7] = Cytotoxicity against human HepG2 cells assessed as reduction in cell viability after 48 hrs by Alamar Blue assay; format: cell-based
[8] = Volume of distribution at steady state in ICR mouse at 2.5 mg/kg, iv by LC-MS/MS analysis; format: ADME, organism-based; details: in vivo, read-out: Vdss
In short: (§2)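 Male ICR mice, single i.v. bolus at 2.5 mg/kg. Serum concentration-time curves (n = 3) analysed noncompartmentally to give Tmax and steady-state volume of distribution.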

[9] = Drug metabolism in ICR mouse liver microsomes at 10 uM preincubated with NADPH for 10 mins and measured after 60 mins by LC-MS/MS analysis; format: ADME, Microsome; details: read-out: Drug metabolism
[10] = Cmax in ICR mouse at 2.5 mg/kg, iv by LC-MS/MS analysis; format: ADME, organism-based; design: dose 2.5 mg/kg, route intravenous; details: in vivo; in short: as §1
[11] = AUCt in ICR mouse at 25 mg/kg, po via bolus administration by LC-MS/MS analysis; format: ADME, organism-based; details: in vivo; in short: as §1
[12] = Tmax in ICR mouse at 25 mg/kg, po via bolus administration by LC-MS/MS analysis; format: ADME, organism-based; details: in vivo
In short: (§3)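 Male ICR mice, single oral bolus at 25 mg/kg. Serum concentration-time profiles (n = 3) analysed by noncompartmental analysis.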

[13] = Drug level in ICR mouse liver microsomes treated with 6-Cyclobutoxy-(R)-4-[((1S,2S,4S,5E)-5-ethylidene-1-azabicyclo[2.2.2]octan-2-yl)hydroxymethyl]quinoline at 10 uM preincubated with NADPH for 10 mins and measured after 90 mins by LC-MS/MS analysis; format: ADME, Microsome; details: 1.5 h
[14] = Drug metabolism in ICR mouse liver microsomes assessed as [(1S,2S,4S,5Z)-5-ethylidenequinuclidin-2-yl]-(6-hydroxy-4-quinolyl)methanone metabolite formation at 10 uM preincubated with NADPH for 10 mins by LC-MS/MS analysis; format: ADME, Microsome
[15] = Drug metabolism in ICR mouse liver microsomes assessed as [6-(cyclobutoxy)-4-quinolyl]-[(1S,2S,4S,5Z)-5-(2-hydroxyethylidene)quinuclidin-2-yl]methanone metabolite formation at 10 uM preincubated with NADPH for 10 mins by LC-MS/MS analysis; format: ADME, Microsome
Streptococcus pneumoniae [16] = assay: Antibacterial activity against Streptococcus pneumoniae D39 after 20 hrs by CLSI-based microdilution method; format: functional; details: D39, 20 h
[17] = Drug metabolism in ICR mouse liver microsomes assessed as (2S,3S,4S,5R,6R)-6-[[4-[(R)-[(1S,2S,4S,5Z)-5-ethylidenequinuclidin-2-yl]-hydroxy-methyl]-6-quinolyl]oxy]-3,4,5-trihydroxy-tetrahydropyran-2-carboxylic acid metabolite formation at 10 uM preincubated with NADPH for 10 mins by LC-MS/MS analysis; format: ADME, Microsome
[18] = Elimination half life in ICR mouse at 2.5 mg/kg, iv by LC-MS/MS analysis; format: ADME, organism-based; details: in vivo, read-out: beta t1/2 (converted); in short: as §1
[19] = Cmax in ICR mouse at 25 mg/kg, po via bolus administration by LC-MS/MS analysis; format: ADME, organism-based; design: dose 25 mg/kg, route oral; details: in vivo; in short: as §1
[20] = Drug level in ICR mouse liver microsomes treated with 6-Cyclobutoxy-(R)-4-[((1S,2S,4S,5Z)-5-ethylidene-1-azabicyclo-[2.2.2]octan-2-yl)hydroxymethyl]quinoline at 10 uM preincubated with NADPH for 10 mins and measured after 90 mins by LC-MS/MS analysis; format: ADME, Microsome; details: 1.5 h
[21] = Tmax in ICR mouse at 2.5 mg/kg, iv by LC-MS/MS analysis; format: ADME, organism-based; details: in vivo; in short: as §2
[22] = Oral bioavailability in ICR mouse at 25 mg/kg via bolus administration by LC-MS/MS analysis; format: ADME, organism-based; details: in vivo; in short: as §3
[23] = Elimination half life in ICR mouse at 25 mg/kg, po via bolus administration by LC-MS/MS analysis; format: ADME, organism-based; details: in vivo, read-out: beta t1/2 (converted); in short: as §1
[24] = Mitochondrial toxicity in human HepG2 cells assessed as reduction in cell viability after 24 hrs in presence of galactose by CellTiter-Glo assay; format: cell-based
In short: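 HepG2 cells are grown in DMEM supplemented with 10 mM galactose or 10 mM glucose and treated for 24 h. Viability is read by CellTiter-Glo luminescence. The CC90 is the concentration inhibiting 90% of cell viability, taken from dose–response curves. Oligomycin and tamoxifen serve as controls.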

[25] = Mitochondrial toxicity in human HepG2 cells assessed as reduction in cell viability after 24 hrs in presence of glucose by CellTiter-Glo assay; format: cell-based
In short: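 HepG2 cells grown in DMEM with 10 mM glucose, treated 24 h; viability read by CellTiter-Glo luminescence. Value is the concentration giving 90% loss of viability (CC90) from dose-response curves, top concentration 300 µM.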

Streptococcus pneumoniae [26] = assay: Antibacterial activity against amoxicillin/penicillin/erythromycin/ertapenem/moxifloxacin/cefotaxime-resistant Streptococcus pneumoniae TH2889 (6B) after 20 hrs by CLSI-based microdilution method; format: functional
Streptococcus pneumoniae [27] = assay: Bactericidal activity against Streptococcus pneumoniae D39 after 24 hrs; format: functional; details: D39, 24 h
Streptococcus pneumoniae [28] = assay: Antibacterial activity against amoxicillin/penicillin/chloramphenicol/erythromycin/meropenem/cefotaxime-resistant Streptococcus pneumoniae TH2582 (19A) after 20 hrs by CLSI-based microdilution method; format: functional
Streptococcus pneumoniae [29] = assay: Antibacterial activity against amoxicillin/penicillin/cefotaxime/erythromycin/tetracycline-resistant Streptococcus pneumoniae TH2784 (19F) after 20 hrs by CLSI-based microdilution method; format: functional
[30] = Elimination half life in human
[31] = Protein binding in plasma (unknown origin); format: ADME, cell-free; details: read-out: PPB
[32] = Cmax in human; format: ADME
Streptococcus pneumoniae [33] = assay: Antibacterial activity against optochin-resistant Streptococcus pneumoniae R6 expressing atpE G145A mutant after 20 hrs by CLSI-based microdilution method; format: functional; details: R6, 20 h
Streptococcus pneumoniae [34] = assay: Antibacterial activity against penicillin/erythromycin/meropenem/tetracycline-resistant Streptococcus pneumoniae TH2863 (19F) after 20 hrs by CLSI-based microdilution method; format: functional
Streptococcus pneumoniae [35] = assay: Antibacterial activity against optochin-resistant Streptococcus pneumoniae R6 expressing atpE G142C mutant after 20 hrs by CLSI-based microdilution method; format: functional; details: R6, 20 h
Streptococcus pneumoniae [36] = assay: Antibacterial activity against Streptococcus pneumoniae R6 after 20 hrs by CLSI-based microdilution method; format: functional; details: R6, 20 h

Structure (SMILES)	AUC(0-t) [4] [ng·h/mL]	clearance [5] [mL/min/kg]	CC50 at 48 h [7] [µM]	Vd [8] [L/kg]	metabolised at 1 h, 10 µM [9] [%]	Cmax [10] [ng/mL]	AUC(0-t) [11] [ng·h/mL]	Tmax [12] [min]	MIC (Streptococcus pneumoniae [16]) [µM]	half-life [18] [min]	Cmax [19] [ng/mL]	Tmax [21] [min]	bioavailability [22] [%]	half-life [23] [min]	CC90 at 24 h [24] [µM]	CC90 at 24 h [25] [µM]	also measured
N#CC(C#N)=NNc1cccc(Cl)c1																	pH [1]: 5.43
OC(c1cc(C2C[C@H]3CC[C@@H]2CC3)nc2c(Cl)c(Cl)ccc12)C1CCCCN1 (stereo partly drawn)																	MIC (Enterococcus faecium): 1.5 to 6.3 µg/mL (≈ 3.58 to 15 µM); MIC (Streptococcus pyogenes): 1.5 to 6.3 µg/mL (≈ 3.58 to 15 µM); MIC (Enterococcus faecalis): 1.5 to 6.3 µg/mL (≈ 3.58 to 15 µM); MIC (Streptococcus pneumoniae [2]): 0.08 to 1.25 µg/mL (≈ 0.191 to 2.98 µM); MIC (Staphylococcus aureus): 1.5 to 6.3 µg/mL (≈ 3.58 to 15 µM); MIC [3]: 1.5 to 6.3 µg/mL (≈ 3.58 to 15 µM)
C/C=C1\C[N@]2CC[C@H]1C[C@H]2[C@H](O)c1ccnc2ccc(OC3CCC3)cc12	235	172	59	6.3	99.8	521	319	15	1.4 (≈ 0.51 µg/mL)	25.2	207	1.98	13.6	41.4			Drug metabolism [6]: Metabolite_Detected; Drug uptake [13]: Active; Drug metabolism [14]: Metabolite_Detected; Drug metabolism [15]: Metabolite_Detected; Drug metabolism [17]: Metabolite_Detected; Drug uptake [20]: Active
C/C=C1/CN2CC[C@H]1C[C@H]2[C@H](O)c1ccnc2ccc(O)cc12	190	207	> 100	20	89	511	442	4.98	52 (≈ 16.1 µg/mL)	67.2	619	1.98	23.3	54.6	300	> 300	MIC (Streptococcus pneumoniae [26]): 128 µg/mL (≈ 412 µM); MBC (Streptococcus pneumoniae [27]): 16 µg/mL (≈ 51.5 µM); MIC (Streptococcus pneumoniae [28]): 64 µg/mL (≈ 206 µM); MIC (Streptococcus pneumoniae [29]): 4 µg/mL (≈ 12.9 µM)
O[C@@H](c1cc(C(F)(F)F)nc2c(C(F)(F)F)cccc12)[C@H]1CCCCN1 [(S,R)-MEFLOQUINE]																	half-life [30]: 20 days; fraction unbound [31]: < 0.02; Cmax [32]: 50 ng/mL; MIC (Enterococcus faecalis): 16 µg/mL (≈ 42.3 µM); MIC (Streptococcus pneumoniae [2]): 0.4 to 0.8 µg/mL (≈ 1.06 to 2.11 µM); MIC (Staphylococcus aureus): 16 µg/mL (≈ 42.3 µM); MIC [3]: 16 µg/mL (≈ 42.3 µM)
CCOc1ccc2nccc([C@@H](O)[C@@H]3C[C@@H]4CCN3C[C@@H]4CC)c2c1 [ETHYLHYDROCUPREINE]	144	274	> 100	12.7	87	375	1570	30	6 to 12 (≈ 2.04 to 4.09 µg/mL)	31.8	639	1.98	109	60	300	300	MIC (Streptococcus pneumoniae [26]): 2 µg/mL (≈ 5.87 µM); MBC (Streptococcus pneumoniae [27]): 4 µg/mL (≈ 11.7 µM); MIC (Streptococcus pneumoniae [33]): 16 µg/mL (≈ 47 µM); MIC (Streptococcus pneumoniae [28]): 2 µg/mL (≈ 5.87 µM); MIC (Streptococcus pneumoniae [34]): 4 to 8 µg/mL (≈ 11.7 to 23.5 µM); MIC (Streptococcus pneumoniae [29]): 2 µg/mL (≈ 5.87 µM); MIC (Streptococcus pneumoniae [35]): 64 µg/mL (≈ 188 µM); MIC (Streptococcus pneumoniae [36]): 2 µg/mL (≈ 5.87 µM)
C/C=C1/C[N@]2CC[C@H]1C[C@H]2[C@H](O)c1ccnc2ccc(OC3CCC3)cc12	175	230	65	8.8		399	368	4.98	0.7 (≈ 0.255 µg/mL)	26.4	331	1.98	21	42			
